Assay outcomes deposited in PubChem BioAssay by Broad Institute.
A1 apoptosis 2 = A1 inhibition read as caspase activation | 24,000 tested, under 10 active | AID 2465 | caspase activation, % (concentration not given with the values) | MEF A1-2A-BIM cells, caspase-Glo luminescence, 3 h; percent of clofoctol response, DMSO zero; in the data active = caspase activation above about 5.9%
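System: mouse embryonic fibroblasts co-expressing A1 and BIM (A1-2A-BIM), primed for A1 dependence; amount: 2500 cells/well; doses: 50 nL pinned compound; schedule: cells settled overnight, compound exposure 3 h at 37 °C, 5% CO2; detection: Caspase-Glo 3/7 luminescence, 1 h at room temperature; read-out: Caspase-3/7 activation, seen as rise in luminescence signal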
T cruzi HTS = blocks T. cruzi growth inside host cells. AID 651903. activity score (inhibition), % at 5.01 µM. 22,000 compounds, 4.9% hits. intracellular Trypanosoma cruzi in host cells, plate reader; in the data active = activity score above about 55%;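 note: parasites and compound incubated about four days before reading; 0% = median of neutral control wells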
INS-1E ATP HTS = preserves ATP levels in cytokine-treated INS-1E cells | INS-1E cytokine-induced death, ATP luminescence, 48 h; normalised: neutral wells 0, positive control 100 | protection from cytokine-induced ATP loss, % at 10 µM | 20,000 compounds, 0.1% hits | AID 488910;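 active = mean replicate protection from cytokine-induced ATP loss at least 50% and at least 75% of replicates each reaching 50%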
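Assay system: INS-1E rat insulinoma cells. Amount: 8000 cells per well. Medium: phenol-red-free RPMI with 5% fetal bovine serum. Reagent: IL-1β, TNF-α and IFN-γ cytokine mix. Doses: one compound concentration, pin transfer. Schedule: 48 h co-treatment, 10 min post-lysis read. Detection: CellTiter-Glo luminescence measuring cellular ATP.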
* = called active by the depositor; x = no result given. The sample as a whole holds a higher share of hits than the screen did.

SMILES	A1 apoptosis 2	T cruzi HTS	INS-1E ATP HTS
O=C(N/N=C\c1cccc(O)c1O)c1ccccc1O	x	68*	-133
C[C@@H]1CCCCO[C@H](CN(C)Cc2ccc(C(=O)O)cc2)[C@@H](C)CN([C@@H](C)CO)C(=O)c2cc(NC(=O)C3CCCCC3)ccc2O1	1	x	x
COc1ccc(S(=O)(=O)N(C)C[C@@H]2Oc3ncccc3C(=O)N([C@H](C)CO)C[C@@H]2C)cc1	0	x	x
C[C@@H]1CN([C@@H](C)CO)C(=O)c2cc(NC(=O)c3ccncc3)ccc2O[C@@H](C)CCCCO[C@H]1CN(C)C(=O)NC1CCCCC1	1	x	x
Cc1ccc(S(=O)(=O)Nc2ccc3c(c2)CC(=O)N([C@@H](C)CO)C[C@@H](C)[C@@H](CN(C)Cc2ccc(C(=O)Nc4ccccc4N)cc2)O3)cc1	-1	63*	0
C[C@H]1CCCCO[C@H](CN(C)C(=O)NC2CCCCC2)[C@@H](C)CN([C@@H](C)CO)C(=O)c2cc(NC(=O)Nc3ccc(C(F)(F)F)cc3)ccc2O1	0	x	x
C[C@@H]1CCCCO[C@@H](CN(C)S(=O)(=O)c2ccc(F)cc2)[C@@H](C)CN([C@@H](C)CO)C(=O)c2cc(NS(=O)(=O)c3cn(C)cn3)ccc2O1	1	x	x
C[C@@H]1CN([C@@H](C)CO)C(=O)Cc2cc(NC(=O)Nc3cccc4ccccc34)ccc2O[C@@H]1CN(C)C(=O)Nc1ccc2c(c1)OCO2	2	-3	2
COc1ccc(NC(=O)Nc2cccc3c2O[C@@H](CN(C)S(=O)(=O)c2ccc(OC)cc2)[C@H](C)CN([C@H](C)CO)C3=O)cc1	1	17	-7
C[C@H](CO)N1C[C@H](C)[C@H](CN(C)C(=O)Nc2cccc3ccccc23)Oc2ncc(C#Cc3ccc(C(F)(F)F)cc3)cc2C1=O	0	85*	x
C[C@@H]1CN([C@@H](C)CO)C(=O)c2cc(NC(=O)CCC(F)(F)F)ccc2O[C@@H](C)CCCCO[C@H]1CN(C)Cc1ccc(Cl)c(Cl)c1	0	x	x
C[C@@H]1CN([C@H](C)CO)C(=O)c2cc(NC(=O)Nc3ccc(C(F)(F)F)cc3)ccc2O[C@@H]1CN(C)Cc1ccc(C(F)(F)F)cc1	x	25	-27
C[C@@H]1CN([C@H](C)CO)C(=O)Cc2cc(NS(=O)(=O)c3ccc(Cl)cc3)ccc2O[C@H]1CN(C)Cc1ccc(Cl)c(Cl)c1	x	65*	5
O=C(CCCCCC(=O)Nc1ccccc1O)N/N=C/c1ccc(O)cc1O	-1	22	-1
COC(=O)CCCCCCC(=O)N/N=C/c1cc(Br)cc(Br)c1O	1	62*	14
Cc1noc(C)c1NC(=O)Nc1ccc2c(c1)C(=O)N([C@H](C)CO)C[C@@H](C)[C@H](CN(C)S(=O)(=O)c1cccs1)O2	x	-9	9
COc1ccc(S(=O)(=O)N(C)C[C@@H]2Oc3c(NC(=O)Nc4ccc(C(F)(F)F)cc4)cccc3C(=O)N([C@H](C)CO)C[C@@H]2C)cc1	x	74*	-101
C[C@@H]1CN([C@H](C)CO)C(=O)Cc2cc(NC(=O)Nc3ccc(C(F)(F)F)cc3)ccc2O[C@@H]1CN(C)C(=O)Nc1ccc(F)cc1	0	-2	6
C[C@@H]1CN([C@H](C)CO)C(=O)c2cc(NC(=O)Nc3ccc(C(F)(F)F)cc3)ccc2O[C@@H]1CN(C)Cc1ccccc1	-1	14	-31
Cc1noc(C)c1NC(=O)N(C)C[C@@H]1Oc2c(cccc2N(C)C)C(=O)N([C@@H](C)CO)C[C@H]1C	0	-16	6
C[C@H]1CN([C@@H](C)CO)C(=O)c2cccc(NC(=O)C3CCCCC3)c2O[C@@H]1CN(C)Cc1ccc(Oc2ccccc2)cc1	x	67*	-36
COC(=O)CCCCCCC(=O)N/N=C/c1ccc(OC)cc1	0	-2	13
C[C@@H]1CN([C@H](C)CO)C(=O)Cc2cc(NC(=O)Nc3ccc(F)cc3)ccc2O[C@@H]1CN(C)Cc1ccc(-c2ccccc2)cc1	x	61*	-29
